From ChEMBL document CHEMBL4138048, “Synthesis of substituted 2H-benzo[e]indazole-9-carboxylate as a potent antihyperglycemic agent that may act through IRS-1, Akt and GSK-3β pathways” (Medchemcomm, 2017) come the findings set out here.

Calls of active or inactive are those of the source. The calls are words filed in the database; no cut-off is given here.

For test [1], the system named is HepG2. Kind of test: Stimulation of [3H]2-deoxyglucose uptake in human HepG2 cells at 10 uM incubated for 16 hrs by scintillation counting method. The test is classed as functional, cell-based.
In test [2] the test system is L6. Kind of test: Stimulation of [3H]2-deoxyglucose uptake in rat L6 cells at 10 uM incubated for 16 hrs by scintillation counting method. The test is classed as functional, cell-based. Summed up: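 L6 myotubes incubated with the compound […]; insulin at 100 nM for 20 min served as the positive control. Uptake of ³H-2-deoxyglucose measured and expressed as fold stimulation relative to the control condition.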

For test [3], the system named is Mus musculus. Nature of the test: Antihyperglycemic activity in db/db mouse assessed as reduction in blood glucose level at 10 mg/kg, po qd and measured on day 4 by oral glucose tolerance test. The test is classed as functional, organism-based. The gist of the method: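 Type 2 diabetic db/db mice dosed orally once a day for 15 days at 3, 10 or 30 mg/kg, with pioglitazone at 10 mg/kg as standard. Blood glucose measured daily and profile compared with vehicle-treated animals. Mean % change in 5 animals per group.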

In test [4] the test system is Mus musculus. Kind of test: Antihyperglycemic activity in db/db mouse assessed as improvement on glucose tolerance by measuring blood glucose AUC level at 10 mg/kg, po qd for 10 days by oral glucose tolerance test. The test is classed as functional. The gist of the method: (§1)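 db/db mice dosed orally once daily for 15 consecutive days at 3, 10 or 30 mg/kg, with vehicle controls and pioglitazone at 10 mg/kg. Oral glucose tolerance tests on day 10 and day 15. Overall improvement in glucose tolerance calculated against vehicle control. Mean % change in 5 animals per group.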

Test [5] has as its system Mus musculus. Nature of the test: Antihyperglycemic activity in db/db mouse assessed as improvement on glucose tolerance by measuring blood glucose AUC level at 10 mg/kg, po qd for 15 days by oral glucose tolerance test. Format: functional. The gist of the method: as §1
Test [6] relates to Mus musculus. Kind of test: Antihyperglycemic activity in db/db mouse assessed as reduction in triglyceride level at 10 mg/kg, po qd for 15 days. Format: functional. On the set-up: scale not given: the % may be the effect or the level left. Summed up:
(§2)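 db/db mice given 3, 10 or 30 mg/kg orally once a day for 15 consecutive days, alongside vehicle controls. Serum triglyceride, total cholesterol, HDL-C and insulin measured, along with fasting blood glucose. Expressed as mean % change in 5 animals per group versus control.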

Test [7] deals with Mus musculus. Nature of the test: Antihyperglycemic activity in db/db mouse assessed as reduction in cholesterol level at 10 mg/kg, po qd for 15 days. Format: functional. Set-up: scale not given: the % may be the effect or the level left. The gist of the method:
as §2

Test [8] deals with Mus musculus. Kind of test: Antihyperglycemic activity in db/db mouse assessed as increase in HDL-C level at 10 mg/kg, po qd for 15 days. The test is classed as functional. Summed up:
as §2

Test [9] concerns Mus musculus. Kind of test: Antihyperglycemic activity in db/db mouse assessed as reduction in fasting blood glucose level at 10 mg/kg, po qd for 15 days. Format: functional. On the set-up: scale not given: the % may be the effect or the level left. The gist of the method:
as §2

In test [10] the test system is Mus musculus. Kind of test: Antihyperglycemic activity in db/db mouse assessed as reduction in insulin level at 10 mg/kg, po qd for 15 days. Format: functional. On the set-up: scale not given: the % may be the effect or the level left. Summed up:
as §2

As for `CN(C)C(=N)NC(=N)N`, in test [1], the outcome was Active.
In the case of `COC(=O)c1c(S(C)(=O)=O)cc(-c2ccc(C)cc2)c2c1-c1cn(-c3ccccc3)nc1CC2`, the outcome in [2] was inactive.
On the same count and under the same terms, to `COC(=O)c1c(SC)cc(-c2ccc(Br)cc2)c2c1-c1cn(-c3ccccc3)nc1CC2` belongs “inactive”; to `COC(=O)c1c(SC)cc(-c2cccs2)c2c1-c1cn(-c3ccccc3)nc1CC2`, “inactive”; to `COC(=O)c1c(SC)cc(-c2ccc(F)cc2)c2c1-c1cn(-c3ccccc3)nc1CC2`, “inactive”.
For `COC(=O)c1c(SC)cc(-c2ccccc2)c2c1-c1cn(-c3ccccc3)nc1CC2`, the outcome in test [2] was inactive.
For `COC(=O)c1c(S(C)(=O)=O)cc(-c2ccc(F)cc2)c2c1-c1cn(-c3ccccc3)nc1CC2`, the result in [2] was inactive.
Take `COC(=O)c1c(SC)cc(-c2ccc(Cl)cc2)c2c1-c1cn(-c3ccccc3)nc1CC2`: the outcome in test [2] was inactive.
Take `CCc1ccc(CCOc2ccc(CC3SC(=O)NC3=O)cc2)nc1` (stereo not drawn) [PIOGLITAZONE]: the result in [3] was Active. The Activity in [4] came to 34.8%; in test [5], 45.4%; in [6], 9.58%; in test [7], 15.1%; in [8] it was 23.9%; in test [9], 59.1%. The Activity in test [10] is recorded as 58.1%.
For the compound `COC(=O)c1c(SC)cc(-c2ccc3ccc4cccc5ccc2c3c45)c2c1-c1cn(-c3ccccc3)nc1CC2`, the result in [2] was inactive.
For `COC(=O)c1c(SC)cc(-c2ccc(OC)cc2)c2c1-c1cn(-c3ccccc3)nc1CC2`, the outcome in test [2] was inactive.
